Source: ChEMBL document CHEMBL3853310, “Daphnane Diterpenes from Daphne genkwa Activate Nurr1 and Have a Neuroprotective Effect in an Animal Model of Parkinson's Disease” (J Nat Prod, 2016)
Calls of active or inactive are those of the source. The rule behind the calls is not given here.

Key:
SH-SY5Y [1] = experiment: Neuroprotective activity against 6-OHDA-induced cell death in human SH-SY5Y cells assessed as decrease in cleaved caspase-3 level at 6 uM by Western blot method; type: functional, cell-based
In short: (§1)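 SH-SY5Y cells exposed to 6-OHDA in serum-free N-2 medium ± compound at 6 µM. Lysates in Triton/Tris/NaCl/PMSF, SDS-PAGE, PVDF blot, HRP secondary, ECL detection of cleaved caspase-3 and cytosolic cytochrome c. Actin and SOD-1 used as loading controls.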

[2] = target: Nuclear receptor subfamily 4 group A member 2 (Mus musculus) (UniProt Q06219); experiment: Activation of mouse Nurr1 transfected in human SK-N-BE(2)C cells by luciferase reporter gene assay; type: cell-based
Chain of Nuclear receptor subfamily 4 group A member 2 (Mus musculus) (Q06219 whole entry, the tested form may be a part): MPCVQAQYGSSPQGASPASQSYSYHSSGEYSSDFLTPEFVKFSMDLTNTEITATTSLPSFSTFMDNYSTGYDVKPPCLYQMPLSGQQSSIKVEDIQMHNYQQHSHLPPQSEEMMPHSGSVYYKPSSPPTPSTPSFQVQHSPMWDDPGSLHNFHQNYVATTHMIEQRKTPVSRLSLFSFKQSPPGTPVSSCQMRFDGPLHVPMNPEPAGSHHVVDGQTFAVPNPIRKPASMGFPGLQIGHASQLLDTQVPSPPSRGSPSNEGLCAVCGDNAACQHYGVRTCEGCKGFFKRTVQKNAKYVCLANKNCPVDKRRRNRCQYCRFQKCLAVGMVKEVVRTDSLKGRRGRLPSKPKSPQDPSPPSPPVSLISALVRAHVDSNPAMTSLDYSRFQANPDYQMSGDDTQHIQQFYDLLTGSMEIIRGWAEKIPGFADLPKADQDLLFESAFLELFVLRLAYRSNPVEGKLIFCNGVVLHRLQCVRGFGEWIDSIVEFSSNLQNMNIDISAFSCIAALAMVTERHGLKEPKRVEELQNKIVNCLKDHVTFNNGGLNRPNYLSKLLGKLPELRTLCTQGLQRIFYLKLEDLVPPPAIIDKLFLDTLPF
In short: (§2)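 SK-N-BE(2)C neuroblastoma cells plated 1.5 × 10^5/well a day before, transfected with pTH2600LUC (2.6 kb rat TH promoter), pCMV Nurr1-myc, pZeoSV-Nurr1(LBD), p8xGAL-Luc and pRSV-β-gal control (0.5 µg DNA/well total). Test agent added 6 h post-transfection in DMEM with 1% charcoal-stripped serum, incubated overnight. Firefly luciferase read, normalized to β-galactosidase.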

[3] = target: Nuclear receptor subfamily 4 group A member 2 (Mus musculus) (UniProt Q06219); experiment: Activation of mouse Nurr1 transfected in human SK-N-BE(2)C cells at 0.3 uM by luciferase reporter gene assay relative to control; type: cell-based; in short: as §2
[4] = Cytotoxicity against human SK-N-BE(2)C cells up to 30 uM; type: toxicity, cell-based
SH-SY5Y [5] = experiment: Neuroprotective activity against 6-OHDA-induced cell death in human SH-SY5Y cells assessed as increase in cell viability at 6.25 uM by MTT reduction assay; type: functional, cell-based
In short: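 SH-SY5Y cells grown 2 days on poly-D-lysine in DMEM with 10% horse serum and 5% FBS, then switched to serum-free N-2 medium containing 6-OHDA ± compound. Viability by MTT (1 mg/mL final, 1 h), formazan solubilized 24 h in Triton/HCl/isopropanol, absorbance 570 nm. ANOVA with Tukey–Kramer, n = 4.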

[6] = Cytotoxicity against human SH-SY5Y cells assessed as decrease in cell viability at higher concentrations by MTT reduction assay; type: toxicity, cell-based
SH-SY5Y [7] = experiment: Neuroprotective activity against 6-OHDA-induced cell death in human SH-SY5Y cells assessed as decrease in release of mitochondrial cytochrome c into cytosolic fraction at 6 uM by Western blot method; type: functional, cell-based; in short: as §1
BV-2 [8] = experiment: Antiinflammatory activity in mouse BV2 cells assessed as downregulation of LPS-induced IL-1beta mRNA expression at 3 uM by qRT-PCR method; type: functional, cell-based
In short: (§3)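 BV-2 mouse microglia (DMEM, 10% heat-inactivated FBS, 2 mM glutamine) in six-well plates at 1.0 × 10^5 cells/well, given LPS with or without compound at 37 °C. RNA extracted. IL-1β and IL-6 mRNA measured by SYBR Green real-time PCR on cDNA from 50 ng DNase-treated RNA. ANOVA with Tukey–Kramer, n = 4.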

BV-2 [9] = experiment: Antiinflammatory activity in mouse BV2 cells assessed as downregulation of LPS-induced IL-6 mRNA expression at 3 uM by qRT-PCR method; type: functional, cell-based; in short: as §3
BV-2 [10] = experiment: Antiinflammatory activity in mouse BV2 cells assessed as downregulation of LPS-induced IL-1beta level at 3 uM by Western blot method; type: functional, cell-based
BV-2 [11] = experiment: Antiinflammatory activity in mouse BV2 cells assessed as downregulation of LPS-induced IL-6 level at 3 uM by Western blot method; type: functional, cell-based
Rattus norvegicus [12] = experiment: Neuroprotective activity in 6-OHDA-lesioned Sprague-Dawley rat model of parkinson disease assessed as decrease in d-amphetamine-induced ipsilateral rotations at 0.5 mg/kg/day, ip administered for 2 weeks measured on day 14 and 42 post 6-OHDA lesion induction relative to vehicle-treated control; type: functional, organism-based
In short: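 Sprague-Dawley rats (140–160 g), desipramine 25 mg/kg ip 30 min before surgery, under Zoletil anesthesia. 6-OHDA 8 µL of 2.5 µg/µL injected into left striatum. Compound in saline with 0.25% ethanol or vehicle given ip daily for 2 weeks (n = 10 vs 14). d-Amphetamine 5 mg/kg. Ipsilateral turns counted for 30 min starting 30 min after dosing, at weeks 2 and 6. Student's t-test.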

Rattus norvegicus [13] = experiment: Neuroprotective activity in 6-OHDA-lesioned Sprague-Dawley rat model of parkinson disease assessed as decrease in loss of tyrosine hydroxylase-positive immunoreactive neuronal cell levels in ipsilateral side of substantia nigra pars compacta by measuring cell levels in intact contralateral side at 0.5 mg/kg/day, ip administered for 2 weeks measured on day 43 post 6-OHDA lesion induction by immunohistochemical analysis (reference value: 24.62 +/- 3.48%); type: functional; set-up: scale not given: the % may be the effect or the level left
In short: (§4)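 Same unilateral striatal 6-OHDA rat model with 2-week daily ip dosing (vehicle 0.25% ethanol). Perfused with 4% PFA on day 43. 40 µm coronal sections stained by DAB for TH (SNc, AP −4.8 to −5.5) or Iba-1 (striatum, AP +1.0 to +0.6). Cells counted in three sections per animal. TH expressed as % of contralateral side. Student's t-test, n = 10–14.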

Rattus norvegicus [14] = experiment: Antiinflammatory activity in 6-OHDA-lesioned Sprague-Dawley rat model of parkinson disease assessed as decrease in Iba-1 positive cell levels in striatum at 0.5 mg/kg/day, ip administered for 2 weeks measured on day 43 post 6-OHDA lesion induction by immunohistochemical analysis relative to vehicle-treated control; type: functional, organism-based; in short: as §4

Row | Structure (SMILES) | Activity (SH-SY5Y [1]) | Activity [2] | fold change (FC) [3] | Activity [4] | Activity (SH-SY5Y [5]) | Activity [6] | Activity (SH-SY5Y [7]) | Activity (BV-2 [8]) | Activity (BV-2 [9]) | Activity (BV-2 [10]) | Activity (BV-2 [11]) | Activity (Rattus norvegicus [12]) | Activity (Rattus norvegicus [13]) [%] | Activity (Rattus norvegicus [14])
1 | C=C(C)[C@]12C[C@@H](C)[C@@]34OC(c5ccccc5)(O[C@@H]1[C@@H]3[C@@H]1O[C@]1(CO)[C@@H](O)[C@@]1(O)[C@H]4C[C@H](C)[C@@H]1OC(=O)c1ccccc1)O2 | Active | Dose-dependent effect | 3 | Non-Toxic | Active | Toxic | Active | Active | Active | Active | Active | – | – | –
2 | C=C(C)[C@@]12OC3(/C=C/C=C/CCCCC)O[C@@H]1[C@@H]1[C@@H]4O[C@]4(CO)[C@@H](O)[C@]4(O)C(=O)C(C)=C[C@H]4[C@@]1(O3)[C@H](C)[C@H]2OC(=O)c1ccccc1 | Active | Dose-dependent effect | 3.5 | Non-Toxic | Active | Toxic | Active | Active | Active | Active | Active | Active | 40.28 | Active
